Source: ChEMBL document CHEMBL4382218, “Design, synthesis and antifungal evaluation of borrelidin derivatives” (Bioorg Med Chem, 2018)
Calls of active or inactive are those of the source.

Columns and labels:
Assay type in all cases: functional, organism-based
[1] = tested on: Aspergillus fumigatus; assay: Antifungal activity against Aspergillus fumigatus CCTCC AF 93048 at 100 ug/ml after 48 hrs by micro broth dilution method
Outline: (§1)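 Broth microdilution in RPMI-1640 (NaHCO3, MOPS, pH 7.0). Compounds are dissolved in DMSO and serially diluted 2-fold to eight concentrations, with stocks of […]. Fungal inocula are 2 × 10³ cfu/mL. Plates are incubated 48 h at 28 °C. The MIC is the lowest concentration with no turbidity, and the highest concentration tested is 100 μg/mL.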

[2] = tested on: Candida parapsilosis; assay: Antifungal activity against Candida parapsilosis ATCC 22019 at 100 ug/ml after 48 hrs by micro broth dilution method; outline: as §1
[3] = tested on: Candida albicans; assay: Antifungal activity against Candida albicans ATCC MYA-2876 at 100 ug/ml after 48 hrs by micro broth dilution method; outline: as §1

Measured: Activity

C[C@@H]1C[C@H](C)C[C@H](C)[C@@H](O)CC(=O)O[C@H]([C@@H]2CCC[C@H]2C(=O)N2CCN(C)CC2)C/C=C/C=C(/C#N)[C@H](O)[C@@H](C)C1
inactive: all assays above

C[C@@H]1C[C@H](C)C[C@H](C)[C@@H](O)CC(=O)O[C@H]([C@@H]2CCC[C@H]2C(=O)OCCN2CCN(Cc3ccc(F)cc3)CC2)C/C=C/C=C(/C#N)[C@H](O)[C@@H](C)C1
inactive: all assays above

C[C@@H]1C[C@H](C)C[C@H](C)[C@@H](O)CC(=O)O[C@H]([C@@H]2CCC[C@H]2C(=O)OCCN2CCN(Cc3ccc([N+](=O)[O-])cc3)CC2)C/C=C/C=C(/C#N)[C@H](O)[C@@H](C)C1
inactive: all assays above

CC(=O)CN1CCN(CCOC(=O)[C@@H]2CCC[C@H]2[C@@H]2C/C=C/C=C(/C#N)[C@H](O)[C@@H](C)C[C@H](C)C[C@H](C)C[C@H](C)[C@@H](O)CC(=O)O2)CC1
inactive: all assays above

C[C@@H]1C[C@H](C)C[C@H](C)[C@@H](O)CC(=O)O[C@H]([C@@H]2CCC[C@H]2C(=O)OCCN2CCN(Cc3ccccc3)CC2)C/C=C/C=C(/C#N)[C@H](O)[C@@H](C)C1
inactive: all assays above

C[C@@H]1C[C@H](C)C[C@H](C)[C@@H](O)CC(=O)O[C@H]([C@@H]2CCC[C@H]2C(=O)OCCN2CCN(C(=O)c3ccccc3)CC2)C/C=C/C=C(/C#N)[C@H](O)[C@@H](C)C1
inactive: all assays above

C[C@@H]1C[C@H](C)C[C@H](C)[C@@H](O)CC(=O)O[C@H]([C@@H]2CCC[C@H]2C(=O)NCCc2ccccn2)C/C=C/C=C(/C#N)[C@H](O)[C@@H](C)C1
inactive: all assays above

C[C@@H]1C[C@H](C)C[C@H](C)[C@@H](O)CC(=O)O[C@H]([C@@H]2CCC[C@H]2C(=O)OCCN2CCNCC2)C/C=C/C=C(/C#N)[C@H](O)[C@@H](C)C1
inactive: all assays above

COC(=O)[C@@H](CC(C)C)NC(=O)[C@@H]1CCC[C@H]1[C@@H]1C/C=C/C=C(/C#N)[C@H](O)[C@@H](C)C[C@H](C)C[C@H](C)C[C@H](C)[C@@H](O)CC(=O)O1
inactive: all assays above

COC(=O)[C@@H](Cc1cnc[nH]1)NC(=O)[C@@H]1CCC[C@H]1[C@@H]1C/C=C/C=C(/C#N)[C@H](O)[C@@H](C)C[C@H](C)C[C@H](C)C[C@H](C)[C@@H](O)CC(=O)O1
inactive: all assays above

C[C@@H]1C[C@H](C)C[C@H](C)[C@@H](O)CC(=O)O[C@H]([C@@H]2CCC[C@H]2C(=O)OCCN2CCN(Cc3ccc(Cl)cc3)CC2)C/C=C/C=C(/C#N)[C@H](O)[C@@H](C)C1
inactive: all assays above

CCCCCN(CCCC)C(=O)[C@@H]1CCC[C@H]1[C@@H]1C/C=C/C=C(/C#N)[C@H](O)[C@@H](C)C[C@H](C)C[C@H](C)C[C@H](C)[C@@H](O)CC(=O)O1
inactive: all assays above

Cc1ccc(CN2CCN(CCOC(=O)[C@@H]3CCC[C@H]3[C@@H]3C/C=C/C=C(/C#N)[C@H](O)[C@@H](C)C[C@H](C)C[C@H](C)C[C@H](C)[C@@H](O)CC(=O)O3)CC2)cc1
inactive: all assays above

C[C@@H]1C[C@H](C)C[C@H](C)[C@@H](O)CC(=O)O[C@H]([C@@H]2CCC[C@H]2C(=O)N2CCN(CCO)CC2)C/C=C/C=C(/C#N)[C@H](O)[C@@H](C)C1
inactive: all assays above

COC(=O)[C@@H](Cc1ccccc1)NC(=O)[C@@H]1CCC[C@H]1[C@@H]1C/C=C/C=C(/C#N)[C@H](O)[C@@H](C)C[C@H](C)C[C@H](C)C[C@H](C)[C@@H](O)CC(=O)O1
inactive: all assays above

C[C@@H]1C[C@H](C)C[C@H](C)[C@@H](O)CC(=O)O[C@H]([C@@H]2CCC[C@H]2C(=O)OCCN2CCN(Cc3ccc(Br)cc3)CC2)C/C=C/C=C(/C#N)[C@H](O)[C@@H](C)C1
inactive: all assays above

COc1ccc(CCNC(=O)[C@@H]2CCC[C@H]2[C@@H]2C/C=C/C=C(/C#N)[C@H](O)[C@@H](C)C[C@H](C)C[C@H](C)C[C@H](C)[C@@H](O)CC(=O)O2)cc1
inactive: all assays above

C[C@@H]1C[C@H](C)C[C@H](C)[C@@H](O)CC(=O)O[C@H]([C@@H]2CCC[C@H]2C(=O)OCC2CC2)C/C=C/C=C(/C#N)[C@H](O)[C@@H](C)C1
inactive: all assays above

C[C@@H]1C[C@H](C)C[C@H](C)[C@@H](O)CC(=O)O[C@H]([C@@H]2CCC[C@H]2C(=O)OCCN2CCN(C(=O)OCc3ccccc3)CC2)C/C=C/C=C(/C#N)[C@H](O)[C@@H](C)C1
inactive: all assays above

CC(=O)N1CCN(CCOC(=O)[C@@H]2CCC[C@H]2[C@@H]2C/C=C/C=C(/C#N)[C@H](O)[C@@H](C)C[C@H](C)C[C@H](C)C[C@H](C)[C@@H](O)CC(=O)O2)CC1
inactive: all assays above

C[C@@H]1C[C@H](C)C[C@H](C)[C@@H](O)CC(=O)O[C@H]([C@@H]2CCC[C@H]2C(=O)OCCN2CCN(Cc3ccc(F)cc3F)CC2)C/C=C/C=C(/C#N)[C@H](O)[C@@H](C)C1
inactive: all assays above

C[C@@H]1C[C@H](C)C[C@H](C)[C@@H](O)CC(=O)O[C@H]([C@@H]2CCC[C@H]2C(=O)NCc2ccccc2)C/C=C/C=C(/C#N)[C@H](O)[C@@H](C)C1
inactive: all assays above

C[C@@H]1C[C@H](C)C[C@H](C)[C@@H](O)CC(=O)O[C@H]([C@@H]2CCC[C@H]2C(=O)OCc2ccccn2)C/C=C/C=C(/C#N)[C@H](O)[C@@H](C)C1
inactive: all assays above

COC(=O)[C@@H](Cc1c[nH]c2ccccc12)NC(=O)[C@@H]1CCC[C@H]1[C@@H]1C/C=C/C=C(/C#N)[C@H](O)[C@@H](C)C[C@H](C)C[C@H](C)C[C@H](C)[C@@H](O)CC(=O)O1
inactive: all assays above

C[C@@H]1C[C@H](C)C[C@H](C)[C@@H](O)CC(=O)O[C@H]([C@@H]2CCC[C@H]2C(=O)N2CCCC2)C/C=C/C=C(/C#N)[C@H](O)[C@@H](C)C1
inactive: all assays above

C[C@@H]1C[C@H](C)C[C@H](C)[C@@H](O)CC(=O)O[C@H]([C@@H]2CCC[C@H]2C(=O)OCCc2ccccc2)C/C=C/C=C(/C#N)[C@H](O)[C@@H](C)C1
inactive: all assays above

C[C@@H]1C[C@H](C)C[C@H](C)[C@@H](O)CC(=O)O[C@H]([C@@H]2CCC[C@H]2C(=O)OCCN2CCN(C(=O)OC(C)(C)C)CC2)C/C=C/C=C(/C#N)[C@H](O)[C@@H](C)C1
inactive: all assays above

COc1ccc2[nH]cc(CCNC(=O)[C@@H]3CCC[C@H]3[C@@H]3C/C=C/C=C(/C#N)[C@H](O)[C@@H](C)C[C@H](C)C[C@H](C)C[C@H](C)[C@@H](O)CC(=O)O3)c2c1
inactive: all assays above

C[C@@H]1C[C@H](C)C[C@H](C)[C@@H](O)CC(=O)O[C@H]([C@@H]2CCC[C@H]2C(=O)N2CCN(Cc3ccccc3)CC2)C/C=C/C=C(/C#N)[C@H](O)[C@@H](C)C1
inactive: all assays above

C[C@@H]1C[C@H](C)C[C@H](C)[C@@H](O)CC(=O)O[C@H]([C@@H]2CCC[C@H]2C(=O)N2CCOCC2)C/C=C/C=C(/C#N)[C@H](O)[C@@H](C)C1
inactive: all assays above

C[C@@H]1C[C@H](C)C[C@H](C)[C@@H](O)CC(=O)O[C@H]([C@@H]2CCC[C@H]2C(=O)N2CCNCC2)C/C=C/C=C(/C#N)[C@H](O)[C@@H](C)C1
inactive: all assays above

COC(=O)[C@@H](CCSC)NC(=O)[C@@H]1CCC[C@H]1[C@@H]1C/C=C/C=C(/C#N)[C@H](O)[C@@H](C)C[C@H](C)C[C@H](C)C[C@H](C)[C@@H](O)CC(=O)O1
inactive: all assays above

COc1ccc(N2CCN(C(=O)[C@@H]3CCC[C@H]3[C@@H]3C/C=C/C=C(/C#N)[C@H](O)[C@@H](C)C[C@H](C)C[C@H](C)C[C@H](C)[C@@H](O)CC(=O)O3)CC2)cc1
inactive: all assays above

C[C@@H]1C[C@H](C)C[C@H](C)[C@@H](O)CC(=O)O[C@H]([C@@H]2CCC[C@H]2C(=O)N2CCCCC2)C/C=C/C=C(/C#N)[C@H](O)[C@@H](C)C1
inactive: all assays above
